Active and inactive are the calls of the source.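 The calls were made as follows, unless noted: active = compounds giving at least 50% inhibition in the cell-based MKP-3 phosphatase rescue imaging test; inactive = the rest.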
Legend:
[1] = inhibitors of TNFa-induced NFkB p65 translocation, primary screen, imaging, HUVEC, MLSMR starter and 10KST1 sets (AID 438;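 active = inhibition above 20% together with a positive visual image hit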;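 also: compound added about 3h40 before a 20 min TNFalpha stimulation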;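 as to inhibition: signal is the nuclear over cytoplasmic p65 intensity ratio per well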); conditions: HUVEC TNFa-induced p65 nuclear translocation; cell count: measured here: nuclei count (cytotoxicity indicator), at 2.08 µM; inhibition: at 2 µM, stronger effect = higher value, 0% TNFa-plus-vehicle, 100% no-TNFa wells
[2] = endothelial E-selectin expression blockers – imaging, HUVEC, immunofluorescence, MLSMR starter and 10KST1 sets, primary screen (AID 487;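 active = visually confirmed hit in the image check and inhibition above 20%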;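 as to inhibition: signal is fraction of cell area covered by stained E-selectin grains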;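 as to nuclei count: 100% = median nuclei count of all wells on the same plate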); conditions: HUVEC TNFalpha-induced E-selectin immunofluorescence imaging, at 2 µM; inhibition: stronger effect = higher value; nuclei count: measured here: cell number, toxicity
[3] = Primary imaging screen for DUSP6 inhibitors that restore phospho-Erk in transfected HeLa cells, chemical complementation (AID 609); conditions: HeLa MKP-3 transfected, phospho-Erk imaging KS statistic, at 10 µM, cells stimulated with TPA for 15 min;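 as to inhibition: phospho-Erk level distribution per well compared with pooled transfected vehicle control wells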
[4] = target: Dual specificity protein phosphatase 6 (Homo sapiens) (UniProt Q16828); assay: as above; conditions: HeLa MKP-3 transfected, phospho-Erk imaging KS statistic; at 10 µM; stronger effect = higher value; cells stimulated with TPA for 15 min
Dual specificity protein phosphatase 6 (Homo sapiens), sequence (Q16828 whole entry, looked up): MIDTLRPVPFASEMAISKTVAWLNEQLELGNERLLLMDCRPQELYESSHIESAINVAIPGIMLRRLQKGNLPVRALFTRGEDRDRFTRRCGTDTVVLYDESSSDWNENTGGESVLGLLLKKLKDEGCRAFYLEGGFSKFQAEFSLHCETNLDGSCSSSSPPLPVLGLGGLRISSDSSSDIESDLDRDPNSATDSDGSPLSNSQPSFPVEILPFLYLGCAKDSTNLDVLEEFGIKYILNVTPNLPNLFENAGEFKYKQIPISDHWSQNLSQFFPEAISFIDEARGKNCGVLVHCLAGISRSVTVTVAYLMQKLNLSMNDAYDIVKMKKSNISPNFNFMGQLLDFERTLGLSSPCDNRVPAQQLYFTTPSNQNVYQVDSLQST

[5] = target: Voltage-gated potassium channel subunit beta-2 (Rattus norvegicus) (UniProt P62483); assay: inhibitors of rat Kvbeta2 reductase activity – biochemical, NADPH fluorescence, primary screen (AID 622;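 active = fluorescence slope higher than the sample average by over 3 SD, cut at about -0.22 in these data, passing the limit was not always enough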;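 also: slope of raw intensity against log time taken from 70 to 1610 s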); conditions: recombinant KvBeta, 4-cyanobenzaldehyde reduction, at 10 µM, stronger effect = higher value
Voltage-gated potassium channel subunit beta-2 (Rattus norvegicus), sequence (P62483 whole entry, looked up): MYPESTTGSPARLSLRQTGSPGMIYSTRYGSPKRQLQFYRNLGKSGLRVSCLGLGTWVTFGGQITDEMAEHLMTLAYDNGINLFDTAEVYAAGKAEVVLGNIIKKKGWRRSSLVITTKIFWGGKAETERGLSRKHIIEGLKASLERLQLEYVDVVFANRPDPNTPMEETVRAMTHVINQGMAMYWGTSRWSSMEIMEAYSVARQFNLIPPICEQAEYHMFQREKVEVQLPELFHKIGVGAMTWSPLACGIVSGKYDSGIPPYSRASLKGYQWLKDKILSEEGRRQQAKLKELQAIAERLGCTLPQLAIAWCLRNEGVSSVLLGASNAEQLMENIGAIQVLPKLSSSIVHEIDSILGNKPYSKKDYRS

[6] = target: Voltage-gated potassium channel subunit beta-2 (Rattus norvegicus) (UniProt P62483); assay: enhancers of rat Kvbeta2 NADPH turnover – biochemical, NADPH fluorescence, primary screen (AID 623;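 active = NADPH fluorescence slope more negative than the mean of all samples by about 3 SD, 99.7% confidence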;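 also: fluorescence intensity change per second fitted from 20 to 320 s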); conditions: Recombinant KvBeta, NADPH fluorescence decrease slope, 10 min; at 10 µM; stronger effect = lower value
[7] = target: Muscarinic acetylcholine receptor M4 (Homo sapiens) (UniProt P08173); assay: M4-linked GIRK flux change, two-sided – cell-based, HEK293 M4/GIRK, thallium flux, BTC-AM, M4 allosteric agonist project, primary screen (AID 625;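 active = fluorescence slope after compound addition differing from the mean of all tested samples at 99.7% confidence, mostly higher but some lower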;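 also: thallium influx through GIRK channels coupled to M4 in HEK293 cells with BTC-AM dye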); conditions: at 10 µM, actives lie on both sides
Muscarinic acetylcholine receptor M4 (Homo sapiens), sequence (P08173 whole entry, looked up): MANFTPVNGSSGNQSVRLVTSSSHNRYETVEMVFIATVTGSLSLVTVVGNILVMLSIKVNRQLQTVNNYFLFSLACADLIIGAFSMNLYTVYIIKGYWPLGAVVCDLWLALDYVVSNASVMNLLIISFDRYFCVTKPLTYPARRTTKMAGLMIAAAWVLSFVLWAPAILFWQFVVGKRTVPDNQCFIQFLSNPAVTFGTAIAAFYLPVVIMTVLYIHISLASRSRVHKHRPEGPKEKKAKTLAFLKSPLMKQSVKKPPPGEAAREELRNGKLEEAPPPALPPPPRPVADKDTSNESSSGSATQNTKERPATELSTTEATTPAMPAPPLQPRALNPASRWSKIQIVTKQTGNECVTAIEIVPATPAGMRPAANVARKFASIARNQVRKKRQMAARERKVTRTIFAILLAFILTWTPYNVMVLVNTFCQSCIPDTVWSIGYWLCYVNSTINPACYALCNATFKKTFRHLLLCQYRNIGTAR
In short: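 Material – HEK293 cells with M4 receptor and GIRK channels · Buffer or medium – pH 7.3 thallium assay buffer · Doses – one dose, 10 µM final · Timing – cells overnight at 37 °C, BTC-AM loading 1 h, reads 2 min total · Measured by – kinetic fluorescence with BTC-AM dye · Controls – carbachol and DMSO controls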

[8] = inhibitors of larval lipid processing in zebrafish, primary screen, whole organism, PED6 fluorescence, gall bladder and intestine (AID 686;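 active = a full or partial loss of lipid-probe fluorescence in the fish gall bladder, intestine or both, judged by eye; inactive = no fluorescence loss, or compound toxic to the fish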;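 also: larvae 5 to 7 days old with five fish per well; signal comes from phospholipase A2 cleavage of quenched PED6 carried via bile; overnight exposure to compound and PED6 before scoring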); conditions: Zebrafish larvae PED6 lipid processing, fluorescence scoring; screened at 20 µM (by protocol)
In short: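 system = live zebrafish larvae aged 5-7 days, whole organism | probe or stimulus = ingested quenched lipid PED6 at 100 nM | doses = 20 µM single dose | timing = overnight exposure | detection = fluorescence microscopy with visual scoring of gall bladder and intestine | read-out = visual per-well fluorescence inhibition score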

[9] = loss of swimming-algae plug formation – whole organism, Chlamydomonas reinhardtii, WT vs cilia-less mutant, absorbance, 96-well, primary screen (AID 463189;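 active = inhibition at or above 50% relative to wild type and mutant plate controls; inactive = inhibition below 50%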;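 also: 0% = wild type cc124 cells in DMSO and 100% = ciliumless bld1 mutant cells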); conditions: Chlamydomonas reinhardtii gravitaxis, OD600 absorbance, 2 days; at 10 µM; stronger effect = higher value
[10] = measured here: cell density z-score
[11] = measured here: nuclear c-Myc green intensity z-score
[12] = measured here: nuclear pErk red intensity z-score, stronger effect = higher value

Compound	cell count [1]	inhibition [1]	inhibition [2]	nuclei count [2] [%]	z-score [3, 10]	z-score [3, 11]	z-score [3, 12]	inhibition [4]	fluorescence slope [5]	NADPH fluorescence slope [6]	fluorescence slope [7]	outcome [8]	inhibition [9]
CC(O)(C#CCN1CCOCC1)c1ccccc1 (stereo unspecified)	634	1.5% (inactive)	-34.4% (inactive)	149	0.104	0.285	0.53	-5.81% (inactive)	-0.455 (inactive)	-5.1e-05 (inactive)	0.00484 (inactive)	inactive	17.4% (inactive)
Cc1ccc2cc(CNC(C)C)c(=O)[nH]c2c1	529	-8.4% (inactive)	12.9% (inactive)	99.8	2.86	-1.18	-1.89	37.7% (inactive)	-0.49 (inactive)	-2.7e-05 (inactive)	0.00672 (inactive)	inactive	-6.41% (inactive)
CN1CCc2c(n(CC(O)CN3C(=O)c4ccccc4S3(=O)=O)c3ccccc23)C1=O (stereo unspecified)	678	-11.7% (inactive)	-109% (inactive)	158	1.84	-0.542	-1.28	6.04% (inactive)	-0.488 (inactive)	-3.3e-05 (inactive)	0.00494 (inactive)	inactive	6.44% (inactive)
COc1cccc(C2=CC(c3ccc(N(C)C)cc3)n3nnnc3N2)c1 (stereo unspecified)	525	0.8% (inactive)	27.7% (inactive)	156	-0.234	1.06	0.0937	9.91% (inactive)	-0.33 (inactive)	-3.6e-05 (inactive)	0.00494 (inactive)	inactive	-6.32% (inactive)
CCC(CC)n1[nH]c(=O)cc1N	392	-15.4% (inactive)	-166% (inactive)	144	2	-1.52	-0.418	7.73% (inactive)	-0.46 (inactive)	-9.4e-05 (inactive)	0.0051 (inactive)	inactive	7.67% (inactive)
COc1ccc(Nc2cc(C)nc(-n3nc(C)cc3C)n2)cc1	454	12% (inactive)	-182% (inactive)	127	-0.499	-0.357	-1.13	-3.95% (inactive)	-0.427 (inactive)	-2.8e-05 (inactive)	0.00507 (inactive)	inactive	45% (inactive)
Cc1cc(=O)oc2cc(OCC(=O)NCc3cccnc3)ccc12	618	9% (inactive)	-1.6% (inactive)	105	-0.419	-0.48	0.0246	-3.95% (inactive)	-0.428 (inactive)	-5e-05 (inactive)	0.00447 (inactive)	inactive	-0.087% (inactive)
CCc1cc(=O)oc2cc(C)c(CN3CCCC(C)C3)c(O)c12 (stereo unspecified)	539	-7.1% (inactive)	-2.7% (inactive)	109	1.56	0.423	-0.74	12.7% (inactive)	-0.486 (inactive)	-2.8e-05 (inactive)	0.00473 (inactive)	inactive	-8.79% (inactive)
COc1ccc(/C(O)=C2/C(=O)C(=O)N(Cc3ccco3)C2c2cccs2)cc1 (stereo unspecified)	651	89.9% (active)	-68.9% (inactive)	157	1.37	-0.407	-1.07	3.42% (inactive)	-0.435 (inactive)	-4.8e-05 (inactive)	0.00532 (inactive)	inactive	1.62% (inactive)
Cc1nc2c(o1)CCc1ccccc1C2N1CCN(C)CC1 (stereo unspecified)	557	1.3% (inactive)	-37.3% (inactive)	103	0.777	-1.51	1.56	17.8% (inactive)	-0.412 (inactive)	-3.4e-05 (inactive)	0.00552 (inactive)	inactive	29.5% (inactive)
COc1ccc(CNc2oc(COc3ccc(Cl)cc3)nc2C#N)cc1	484	5.8% (inactive)	-33.3% (inactive)	164	0.0253	0.364	0.0628	-5.62% (inactive)	-0.474 (inactive)	-3.7e-05 (inactive)	0.00987 (inactive)	inactive	2.55% (inactive)
O=C(C/C(=N/O)c1ccccc1O)C(F)F	454	-0.6% (inactive)	-48.8% (inactive)	164	-0.709	1.7	1.49	9.37% (inactive)	-0.451 (inactive)	-2.7e-05 (inactive)	0.0043 (inactive)	inactive	-1.93% (inactive)
Cn1c(NCc2cccnc2)nc2c1c(=O)n(Cc1ccccc1F)c(=O)n2C	696	3% (inactive)	-201% (inactive)	167	0.699	-0.869	1.16	11.9% (inactive)	-0.51 (inactive)	-6e-05 (inactive)	0.00566 (inactive)	inactive	18.1% (inactive)
COc1ccc2c(c1)c(C(=O)CN1CCOCC1)c(C)n2C	628	0.5% (inactive)	57.3% (inactive)	85.8	-0.409	-0.95	1.79	17.8% (inactive)	-0.48 (inactive)	-5.6e-05 (inactive)	0.00679 (inactive)	active; weak signal in gallbladder and intestine	27.4% (inactive)
COc1ccc2nc(/N=C(\N)NC(=O)C(C)(C)C)nc(C)c2c1	503	-6.3% (inactive)	-18.6% (inactive)	184	0.367	-0.163	-0.285	9.91% (inactive)	-0.361 (inactive)	-3e-05 (inactive)	0.00616 (inactive)	inactive; toxic	2.17% (inactive)
COCCCn1cnc2c(c1=O)c1nc3ccccc3nc1n2CCc1ccccc1	607	-6.7% (inactive)	10.3% (inactive)	115	-3.3	0.876	0.579	1.63% (inactive)	-0.492 (inactive)	-4.8e-05 (inactive)	0.00438 (inactive)	inactive	12.1% (inactive)
CN(C)c1ccc(NC(=O)c2sc(SCC(=O)Nc3nccs3)nc2N)cc1	700	-11.3% (inactive)	0.8% (inactive)	179	-1.08	1.63	0.495	1.98% (inactive)	-0.491 (inactive)	-9e-05 (inactive)	0.00686 (inactive)	inactive	-7.49% (inactive)
CCOC(=O)NC(Nc1cc(C)on1)(C(F)(F)F)C(F)(F)F	705	-7.9% (inactive)	-70% (inactive)	169	-0.319	1.98	0.812	-11.4% (inactive)	-0.465 (inactive)	-3.9e-05 (inactive)	0.00511 (inactive)	inactive	-3.89% (inactive)
C(=N\n1cnnc1)/c1ccccn1	607	3.2% (inactive)	-109% (inactive)	127	0.675	3.12	-0.143	9.42% (inactive)	-0.442 (inactive)	-0.000114 (inactive)	0.00562 (inactive)	inactive	16.5% (inactive)
CCCN(CCC)c1nc2ccccc2nc1C(C#N)C(=O)OC(C)COC (stereo unspecified)	586	-26.5% (inactive)	1.8% (inactive)	174	0.238	0.588	0.413	-12.6% (inactive)	-0.408 (inactive)	-7.9e-05 (inactive)	0.00444 (inactive)	inactive	26.1% (inactive)
O=C(c1coc(=O)c(Br)c1)N1CCOCC1	718	2.4% (inactive)	-137% (inactive)	181	-0.0624	0.26	0.186	-4.7% (inactive)	-0.429 (inactive)	3.1e-07 (inactive)	0.00447 (inactive)	inactive	14.2% (inactive)
CCc1nc(NCCN2CCOCC2)c(C#N)c2c1CCCC2	358	-2.8% (inactive)	-19.6% (inactive)	79.7	-0.865	0.944	0.38	11.4% (inactive)	-0.595 (inactive)	4.1e-06 (inactive)	0.00436 (inactive)	inactive	30.2% (inactive)
C/C(NC(=O)c1ccccc1F)=C1\C(=O)C[C@@H]2[C@H]1C2(C)C	697	-13.5% (inactive)	-170% (inactive)	187	-0.142	0.763	-0.13	-2.47% (inactive)	-0.483 (inactive)	-0.000131 (inactive)	0.00606 (inactive)	inactive	24.1% (inactive)
CCC(=O)Nc1nc2ccccc2n1Cc1ccccc1C	480	-2.1% (inactive)	-158% (inactive)	114	0.4	0.0083	0.265	-3.97% (inactive)	-0.407 (inactive)	1.4e-06 (inactive)	0.00508 (inactive)	inactive	-13.6% (inactive)
COC(=O)/C=c1/s/c(=C(\C#N)C(=O)NCc2ccco2)n(-c2ccccc2)c1=O	395	0.2% (inactive)	-54.5% (inactive)	129	-0.296	-0.55	-0.453	1.48% (inactive)	-0.455 (inactive)	-3.8e-05 (inactive)	0.00374 (inactive)	inactive	45.7% (inactive)
COC(=O)C(NC(=O)c1ccccc1)(Nc1nccs1)C(F)(F)F (stereo unspecified)	677	-5.5% (inactive)	-7.4% (inactive)	159	1.36	-0.846	0.224	22.1% (inactive)	-0.474 (inactive)	-2.6e-05 (inactive)	0.00463 (inactive)	inactive	-5.27% (inactive)
CCOC(=O)COn1c(=O)c(-c2ccc(OC)c(OC)c2)[n+]([O-])c2ccccc21	542	-6% (inactive)	-40.6% (inactive)	142	0.722	-0.529	0.673	-1.98% (inactive)	-0.33 (inactive)	-7.7e-06 (inactive)	0.00588 (inactive)	inactive	37.5% (inactive)

— PubChem BioAssay
